# Hits are enriched below; roughly 2.3% of the tested compounds scored in any of these assays.
# PfHsp90 set2: growth inhibition of yeast expressing Plasmodium Hsp90; S. cerevisiae expressing PfHsp90, BacTiter-Glo ATP, 48 h; yeast lacking PDR1 and PDR3 efflux regulators; inhibition, % at 9.4 µM; 310,000 tested, 0.32% active; AID 504621;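 active = every replicate shows inhibition above about 80%, whatever the replicate mean, limit read from the data; inconclusive = mean inhibition reaches the set limit but some replicate falls short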;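 note: 0% = DMSO neutral controls and 100% = 20 µM radicicol positive controls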
# N-glyco inh: blocks N-linked glycosylation in D54 reporter cells; D54 ERlucT glycosylation luciferase reporter, 24 h; percent of 100 nM tunicamycin response; reporter increase, % at 12.5 µM; 360,000 tested, 0.23% active;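 active = mean luciferase reporter signal, scaled so untreated is 0 and the glycosylation-blocking control 100, at or above a set limit in every replicate; inconclusive = mean reaches the limit but not every replicate does; inactive = mean below the limit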;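 note: luciferase carries N-glycosylation sites so blocking glycosylation raises the light; 0% = median of neutral control wells and 100% = median of 100 nM tunicamycin wells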
# Rtt109 HAT inh: blocks Candida albicans Rtt109/Vps75 acetyltransferase activity; Q5AAJ8; purified Rtt109/Vps75, ThioGlo CoA-SH fluorescence, 4 h; inhibition, % at 34.9 µM; 330,000 tested, 0.16% active; AID 540336;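 active = inhibition of at least 50% in every replicate; inconclusive = best replicate reaches 50% inhibition but some replicates fall short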
# Target sequence (Q5AAJ8 whole entry, looked up): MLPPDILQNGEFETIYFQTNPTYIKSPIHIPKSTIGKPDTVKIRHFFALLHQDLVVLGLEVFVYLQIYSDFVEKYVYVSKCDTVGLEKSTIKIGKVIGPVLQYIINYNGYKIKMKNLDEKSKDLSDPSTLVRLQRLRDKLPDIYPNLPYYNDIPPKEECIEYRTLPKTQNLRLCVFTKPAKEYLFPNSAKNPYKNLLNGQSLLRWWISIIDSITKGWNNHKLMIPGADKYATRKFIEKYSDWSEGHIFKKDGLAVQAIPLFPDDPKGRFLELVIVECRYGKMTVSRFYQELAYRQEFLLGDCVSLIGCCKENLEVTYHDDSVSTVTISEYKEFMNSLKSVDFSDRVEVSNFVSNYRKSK
# Arr AP2 block: inhibitors of human beta-arrestin and AP2 interaction; FITC-arrestin peptide / GST-AP2 beads, flow cytometry; AP2 beta2 appendage carries R879A mutation; inhibition, % at 10 µM; 340,000 tested, 0.31% active;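 active = inhibition above a set limit, near 3 SD of compounds lacking own fluorescence, cut at about 54% in these data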;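 note: plate controls were DMSO wells for no effect and 5 µM unlabelled arrestin peptide for full effect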
#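 System: GST-tagged AP2 beta2-adaptin appendage (R879A) on 4 µm glutathione beads / Reagent: FITC-arrestin peptide, 50 nM / Detection: HyperCyt-sampled flow cytometry, FL1 channel, ex 488/em 535 nm / Timing: 12 min plus 1 h, RT / Buffer or medium: PBS plus Tween 20 (0.05%) and BSA (0.1%)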
# HIV Env fusion: inhibitors of HIV Env-mediated cell fusion. inhibition, % at 12.3 µM. HeLa-JRFL Env/CEM21 cell fusion, luciferase. 360,000 tested, 1.1% active. AID 651610;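 active = mean replicate inhibition score of at least 50 and every replicate individually at or above 50; inconclusive = only one of the two criteria met; inactive = mean below 50 and not all replicates reaching 50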;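 note: 0% = plate neutral controls and 100% = maraviroc near 300 nM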
# PAX8 reporter: PAX8 transcriptional activity inhibition | RMG-I TPO-luciferase reporter, SteadyGlo, 24 h | inhibition, % at 12.6 µM | 360,000 tested, 1.2% active | AID 652154;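 active = mean replicate inhibition at least 60% with every replicate also reaching 60%; inconclusive = only one of the two criteria is met; inactive = mean below 60% and not all replicates reaching 60%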;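 note: luciferase light reporting Pax8 driven TPO promoter activity; plate controls were median of neutral control wells for no effect and mitoxantrone controls for full effect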
# Numbers without * were called inactive; i = inactive; ? = inconclusive; · = not tested or not shown; ! = not active in a repeat; [ ] = remark or other dose.
SMILES,PfHsp90 set2,N-glyco inh,Rtt109 HAT inh,Arr AP2 block,HIV Env fusion,PAX8 reporter
Oc1c(Cl)cc(Cl)c2cccnc12,107*,4,·,9,18,24
O=[N+]([O-])c1cc(C(F)(F)F)ccc1NCCCCNS(=O)(=O)c1ccc2ccccc2c1,·,0,-7,-2,62*,·
CCCCN1C(=N)N([C@@H](C)CN2CCC[C@H]2CN2C(N)=NC[C@@H]2Cc2ccccc2)C[C@H]1Cc1ccccc1,25,2,19,29,4,49
N#C[C@H]1[C@H](c2ccc(C#Cc3ccccc3F)cc2)[C@@H](CO)N1C(=O)C1CCCCC1,·,·,·,·,48[16.7 µM],59
COc1ccc(S(=O)(=O)N[C@@H]2CC[C@H](CC(=O)NCCc3ccncc3)O[C@H]2CO)cc1,·,·,·,·,-6[16.7 µM],-18
CC(=NNC(=S)N1CCCCCC1)c1cccc2cccnc12,7,-3,1,-7,21,13
O=C1c2ccc(-c3nc4ccccc4o3)cc2C(=O)N1Cc1ccccc1,-44,-4,3,3,37,64*
Cc1ccc(S(=O)(=O)N(C)C[C@@H]2OCc3ccccc3-c3c(n(C)c4ccccc34)C(=O)N([C@H](C)CO)C[C@@H]2C)cc1,·,-3,·,·,95*,71*!
NC(=O)CC(NC(=O)Cc1ccc(Br)cc1)c1ccc(N2CCC(Br)CC2)c([N+](=O)[O-])c1 (stereo not drawn),-4,3,1,6,63*,4
CCOc1ccc(CCN2C(=S)N([C@@H](Cc3ccccc3)CN3CCC[C@@H]3CN3C(=S)NC[C@@H]3Cc3ccc(O)cc3)C[C@@H]2CC(C)C)cc1,·,-8,·,·,64*,41
CNC[C@@H]1OCCCC[C@@H](C)Oc2ccc(NS(=O)(=O)c3ccc(C)cc3)cc2C(=O)N([C@H](C)CO)C[C@H]1C,·,·,·,·,1[16.7 µM],-7
Cc1sc2nc(SCC(=O)NCc3ccco3)n(C)c(=O)c2c1C,-7,-1,-9,11,·,·
Cc1cccc(NC(=S)NCC23C=CC(O2)C2C(=O)N(c4ccc(Cl)cc4)C(=O)C23)c1 (stereo not drawn),107*,1,12,12,-13,-14
C[C@@H]1CCCCO[C@@H](CN(C)C(=O)Nc2cccc3ccccc23)[C@@H](C)CN([C@H](C)CO)C(=O)c2cc(NS(=O)(=O)c3cccs3)ccc2O1,·,·,·,·,16[16.7 µM],7
C[C@H]1CCCCO[C@@H](CN(C)Cc2ccc(C(F)(F)F)cc2)[C@@H](C)CN([C@@H](C)CO)C(=O)c2cc(NC(=O)Nc3cccc4ccccc34)ccc2O1,·,·,·,·,61*[16.7 µM],-5
COc1cccc(Cn2c(NCc3ccco3)nc3c2c(=O)n(C)c(=O)n3C)c1,·,·,·,·,75*,19
Cc1sc2nc(C3CC3)nc(SCC(=O)NCc3ccco3)c2c1C,84*,-1,12,11,·,·
CCOC(=O)c1c(-c2cccs2)csc1NC(C)=O,-4,1,0,13,·,·
N#Cc1ccc(-c2ccc([C@@H]3[C@@H](CO)N4C(=O)CN(C(=O)Cc5ccccc5)C[C@H]34)cc2)cc1,·,·,·,·,·,5
O=C(c1ccncc1)N1C[C@@H]2[C@H](c3ccccc31)[C@H](CO)N2Cc1ccc(F)cc1,·,·,·,·,·,2
C[C@@H]1CN([C@@H](C)CO)C(=O)c2cc(NC(=O)c3ccncc3)ccc2O[C@@H](C)CCCCO[C@@H]1CN(C)S(=O)(=O)c1cn(C)cn1,·,·,·,·,20[16.7 µM],-18
C[C@@H]1CN([C@@H](C)CO)C(=O)c2cc(NS(=O)(=O)c3cccs3)ccc2O[C@@H]1CN(C)S(=O)(=O)c1cccs1,·,·,·,·,-32[16.7 µM],0
CC(=O)Nc1ccc(NC2=C/C(=N/S(=O)(=O)c3cccs3)c3ccccc3C2=O)cc1,-12,-17,-10,-3,-8,83*
O=C(O)CCC(=O)NNC(=O)c1cccc(Cl)c1,-6,1,1,-11,1,-7

# From PubChem
